Experimental data as given in ChEMBL document CHEMBL2311525, “Design, synthesis, and pharmacological properties of new heteroarylpyridine/heteroarylpyrimidine derivatives as CB(2) cannabinoid receptor partial agonists” (J Med Chem, 2013).

Tests used:
Cannabinoid receptor 2 [1] = biological target: T1, Cannabinoid receptor 2 (Homo sapiens, UniProt P34972); assay: Agonist activity at human CB2 receptor expressed in CHO cells assessed as forskolin-stimulated [3H]cyclic-AMP accumulation by scintillation counting analysis; assay type: functional, cell-based
Homo sapiens = species: Homo sapiens; assay: Selectivity index, ratio of Ki for human recombinant CB1 receptor to Ki for human recombinant CB2 receptor
Cannabinoid receptor 1 [2] = biological target: T2, Cannabinoid receptor 1 (Homo sapiens, UniProt P21554); assay: Displacement of [3H]CP-55,940 from human recombinant CB1 receptor expressed in CHO cell membranes after 90 mins by scintillation counting analysis
Cannabinoid receptor 2 [3] = biological target: T1, Cannabinoid receptor 2; assay: Agonist activity at human CB2 receptor expressed in CHO cells assessed as forskolin-stimulated [3H]cyclic-AMP accumulation by scintillation counting analysis relative to WIN 55,212-2; assay type: functional, cell-based
How it was run: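 CHO cells stably expressing human CB2, 1 × 10^6 cells/assay, in buffered saline (10 mM MgCl2, 5 mM glucose, 5 mM HEPES, pH 7.4, 37 °C) with 0.5 mM Ro 20-1724. Preincubated 10 min at 37 °C, then tested with 1 μM forskolin. Stopped with cold 6% TCA and ether-extracted. cAMP read by [3H]cAMP competition binding to beef adrenal binding protein with charcoal separation.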

Cannabinoid receptor 2 [4] = biological target: T1, Cannabinoid receptor 2; assay: Displacement of [3H]CP-55,940 from human recombinant CB2 receptor expressed in CHO cell membranes after 60 mins by scintillation counting analysis
Cannabinoid receptor 1 [5] = biological target: Cannabinoid receptor 1 (Rattus norvegicus, UniProt P20272); assay: Displacement of [3H]CP-55,940 from Sprague-Dawley rat brain CB1 receptor by scintillation counting analysis
How it was run: (§1)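 Male Sprague-Dawley rat brain membranes, prepared by spinning at 2000g and then 40000g, in 50 mM Tris-HCl with 1 mM EDTA, 3 mM MgCl2 and 0.5% fatty-acid-free BSA, pH 7.4. Incubated with 1.0 nM [3H]CP-55,940, 40 μg protein/100 μL and test compound at 1 nM–10 μM. Filtered on GF/C. Ki by Cheng–Prusoff, n = 4.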

Cannabinoid receptor 2 [6] = biological target: T3, Cannabinoid receptor 2 (Rattus norvegicus, UniProt Q9QZN9); assay: Displacement of [3H]CP-55,940 from Sprague-Dawley rat spleen CB2 receptor by scintillation counting analysis
T3 sequence (Q9QZN9 whole entry): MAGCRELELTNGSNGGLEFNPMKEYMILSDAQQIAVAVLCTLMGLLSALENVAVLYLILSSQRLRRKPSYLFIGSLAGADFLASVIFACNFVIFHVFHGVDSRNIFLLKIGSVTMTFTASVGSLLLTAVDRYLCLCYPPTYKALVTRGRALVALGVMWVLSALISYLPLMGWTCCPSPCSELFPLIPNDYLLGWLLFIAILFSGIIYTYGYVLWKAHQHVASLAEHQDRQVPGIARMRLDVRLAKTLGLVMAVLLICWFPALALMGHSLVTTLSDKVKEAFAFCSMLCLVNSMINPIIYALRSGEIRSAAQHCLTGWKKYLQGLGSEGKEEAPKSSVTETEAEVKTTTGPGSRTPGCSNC
How it was run: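 Male Sprague-Dawley rat spleen membranes, prepared by spinning at 2000g and then 40000g, in 50 mM Tris-HCl with 1 mM EDTA, 3 mM MgCl2 and 0.5% fatty-acid-free BSA, pH 7.4. Filtered on GF/C.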

Cannabinoid receptor 1 [7] = biological target: T2, Cannabinoid receptor 1; assay: Displacement of [3H]CP-55,940 from human recombinant CB1 receptor expressed in CHO cell membranes at 1 to 10000 nM after 90 mins by scintillation counting analysis
How it was run: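 Membranes from CHO cells expressing hCB1, spun at 100000g, in 50 mM Tris-HCl with 0.5% BSA, 5 mM MgCl2 and 2.5 mM EDTA, pH 7.4. Incubated with 0.5 nM [3H]CP-55,940 and compound at 1 nM–10 μM for 90 min at 30 °C. Filtered on GF/C and counted. Ki by Cheng–Prusoff, n = 4.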

[8] = biological target: Cannabinoid receptor 1 (Rattus norvegicus) (UniProt P20272); assay: Displacement of [3H]CP-55,940 from Sprague-Dawley rat brain CB1 receptor at 1 to 10000 nM by scintillation counting analysis; how it was run: as §1
Chain of Cannabinoid receptor 1 (Rattus norvegicus) (P20272 whole entry): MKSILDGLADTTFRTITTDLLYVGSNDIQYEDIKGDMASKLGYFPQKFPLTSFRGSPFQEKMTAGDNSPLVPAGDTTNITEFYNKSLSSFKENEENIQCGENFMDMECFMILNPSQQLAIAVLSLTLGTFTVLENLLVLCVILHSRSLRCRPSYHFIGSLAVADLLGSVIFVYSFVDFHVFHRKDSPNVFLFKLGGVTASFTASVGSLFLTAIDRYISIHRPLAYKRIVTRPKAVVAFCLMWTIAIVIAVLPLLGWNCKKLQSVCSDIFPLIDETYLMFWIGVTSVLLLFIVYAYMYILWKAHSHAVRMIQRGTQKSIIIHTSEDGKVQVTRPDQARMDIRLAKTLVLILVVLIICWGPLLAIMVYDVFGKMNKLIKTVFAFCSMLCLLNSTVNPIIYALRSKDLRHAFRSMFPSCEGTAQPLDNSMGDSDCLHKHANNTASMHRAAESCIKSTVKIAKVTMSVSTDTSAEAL

T2 sequence (P21554 whole entry): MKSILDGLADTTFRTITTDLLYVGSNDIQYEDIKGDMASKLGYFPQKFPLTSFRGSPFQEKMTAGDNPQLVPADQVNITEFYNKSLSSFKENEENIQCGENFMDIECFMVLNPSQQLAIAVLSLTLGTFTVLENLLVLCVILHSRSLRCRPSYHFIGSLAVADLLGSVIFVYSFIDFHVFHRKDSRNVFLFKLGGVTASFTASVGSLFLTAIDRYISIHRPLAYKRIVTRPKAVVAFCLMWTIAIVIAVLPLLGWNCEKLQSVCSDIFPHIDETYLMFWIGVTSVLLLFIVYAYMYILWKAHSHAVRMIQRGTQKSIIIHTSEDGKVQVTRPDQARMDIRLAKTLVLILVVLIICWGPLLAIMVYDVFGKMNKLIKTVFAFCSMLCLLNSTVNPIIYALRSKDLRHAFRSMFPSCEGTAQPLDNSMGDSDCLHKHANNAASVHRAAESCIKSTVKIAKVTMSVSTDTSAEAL
Chain of Cannabinoid receptor 1 (Rattus norvegicus, UniProt P20272) (P20272 whole entry): as the sequence (P20272 whole entry) above
T1 sequence (P34972 whole entry): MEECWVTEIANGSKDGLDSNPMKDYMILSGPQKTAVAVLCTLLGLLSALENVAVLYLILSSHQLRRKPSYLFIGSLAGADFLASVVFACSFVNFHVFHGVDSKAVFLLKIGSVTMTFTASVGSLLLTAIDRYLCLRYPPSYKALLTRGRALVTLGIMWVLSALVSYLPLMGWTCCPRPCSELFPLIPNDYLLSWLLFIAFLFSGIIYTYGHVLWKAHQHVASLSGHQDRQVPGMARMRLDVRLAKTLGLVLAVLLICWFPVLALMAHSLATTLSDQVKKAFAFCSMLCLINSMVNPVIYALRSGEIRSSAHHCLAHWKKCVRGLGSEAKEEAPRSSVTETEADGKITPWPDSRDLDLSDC

Structure (SMILES)	EC50 (Cannabinoid receptor 2 [1]) [nM]	Ratio Ki (Homo sapiens)	Ki (Cannabinoid receptor 1 [2]) [nM]	Emax (Cannabinoid receptor 2 [3]) [%]	Ki (Cannabinoid receptor 2 [4]) [nM]	Ki (Cannabinoid receptor 1 [5]) [nM]	Ki (Cannabinoid receptor 2 [6]) [nM]	inhibition (Cannabinoid receptor 1 [7]) [%]	inhibition [8] [%]
CCCCCn1cc(C(=O)NC2CCCCC2)c(=O)c2c(C)csc21	107	7.2	86	-64	12.3	98	14.8		
CCCCCn1cc(C(=O)NC23CC4CC(CC(C4)C2)C3)c(=O)c2c(C)csc21	31	12.5	13.7	-167	1.12	16.5	1.25		
CCCCCn1cc(C(=O)NC23CC4CC(C)(CC(C)(C4)C2)C3)c(=O)c2c(C)nn(C)c21	45	107	1050	71	9.83	3260	16.7		
CCCCCn1cc(C(=O)NC2CCCCC2)c(=O)c2c(CC)nn(C)c21	2350	2	957	32	469	1120	516		
CCCCCn1cc(C(=O)NC(C)CCC(C)C)c(=O)c2c(C)nn(C)c21 (stereo not given)	827	8.5	1800	46	212	2260	262		
CCCCCn1cc(C(=O)NC23CC4CC(CC(C4)C2)C3)c(=O)n2nc(-c3ccccc3)nc12		146	523		3.58	560	4.83		
CCCCCn1cc(C(=O)NC2CCCCCC2)c(=O)c2c(C)nn(C)c21	51	23	252	65	11.2	1620	35		
Cc1nn(C)c2c1c(=O)c(C(=O)NC1CCCCC1)cn2Cc1ccccc1	3820	4.4	4250	36	956	4560	1100		
CCCCCn1cc(C(=O)NC23CC4CC(CC(C4)C2)C3)c(=O)c2cnn(C)c21	41	432	4750	67	11.6	5340	13.3		
CCCCCn1cc(C(=O)NC2CCCCCC2)c(=O)c2cnn(C)c21	404	44	4550	56	103	5200	130		
CCCCn1cc(C(=O)NC2CCCCC2)c(=O)c2c(C)nn(C)c21	1890	9.1	1260	38	138	1530	145		
CCCCCn1cc(C(=O)NC23CC4CC(CC(C4)C2)C3)c(=O)c2c(C)c(C)sc21	34	15.9	43	-178	3.27	52	4.26		
CCCCCn1cc(C(=O)N[C@H]2CC[C@@H](C)CC2)c(=O)c2c(C)nn(C)c21	52	68	723	16	10.6	750	11.8		
CCCCCn1cc(C(=O)NCc2ccccc2)c(=O)c2c(C)nn(C)c21		> 2.7	> 10000		3650	> 10000	4520	38	42
CCCn1cc(C(=O)NC2CCCCC2)c(=O)c2c(C)nn(C)c21		1.8	758		412	832	593		
CCCCCn1cc(C(=O)NCC2CCCCC2)c(=O)c2c(C)nn(C)c21	1560	3	1120	41	372	1040	508		

Structure (SMILES)	EC50 (Cannabinoid receptor 2 [1]) [nM]	Ratio Ki (Homo sapiens)	Ki (Cannabinoid receptor 1 [2]) [nM]	Emax (Cannabinoid receptor 2 [3]) [%]	Ki (Cannabinoid receptor 2 [4]) [nM]	Ki (Cannabinoid receptor 1 [5]) [nM]	Ki (Cannabinoid receptor 2 [6]) [nM]	inhibition (Cannabinoid receptor 1 [7]) [%]	inhibition [8] [%]
CCCCCn1cc(C(=O)NC2CCCCC2)c(=O)c2c(-c3ccc(Cl)cc3)nn(C)c21		> 2.8	> 10000		3620	> 10000	5020	22	15
CCCCCCn1cc(C(=O)NC2CCCCC2)c(=O)c2c(C)nn(C)c21	1200	12	3870	27	325	3220	480		
CCCCCn1cc(C(=O)NC23CC4CC(CC(C4)C2)C3)c(=O)n2ncnc12	87	35.6	712	60	20	850	21		
CCCCCn1cc(C(=O)Nc2ccccc2)c(=O)c2c(C)nn(C)c21	2160	1.7	865	38	524	1020	740		
CCCCCn1cc(C(=O)NC23CC4CC(CC(C4)C2)C3)c(=O)c2c(C(C)(C)C)nn(C)c21	1760	10	3750	43	363	3430	417		
CCCCCn1cc(C(=O)NC2CCCCC2)c(=O)c2c(C)noc21	14.3	17.7	155	98	8.74	187	38		
CCCCCn1cc(C(=O)NC2CCCCC2)c(=O)c2cnn(C)c21	872	22	5150	48	237	5650	250		
CCCCCn1cc(C(=O)NC2CCCCCC2)c(=O)c2c(-c3ccc(Cl)cc3)nn(C)c21		> 3.5	> 10000		2830	> 10000	4050	17	12
CCCCCn1cc(C(=O)NC23CC4CC(CC(C4)C2)C3)c(=O)c2c(C)nn(C)c21	49	84	800	68	9.51	832	11.4		
CCCCCn1cc(C(=O)N[C@H]2CC[C@H](C)CC2)c(=O)c2c(C)nn(C)c21	58	401	4570	14	11.4	4800	13.3		
CCCCCn1cc(C(=O)NC23CC4CC(CC(C4)C2)C3)c(=O)c2c(CC)nn(C)c21	162	12	440	51	37	2670	97		
CCCCCn1cc(C(=O)NC2CCCCCC2)c(=O)c2c(C)csc21	65	7.5	52	-95	6.95	67	8.23		
CCCCCn1cc(C(=O)NC2CCCCCC2)c(=O)c2c(C)noc21	35	7.8	145	99	18.5	184	50		
CCCCCn1cc(C(=O)NC23CC4CC(CC(C4)C2)C3)c(=O)c2c(C)noc21	83	69.9	1470	97	21	1490	26		
CCCCCn1cc(C(=O)NC2CCCCC2)c(=O)c2c(C)nn(C)c21	323	5.9	500	52	85	1420	100		
CCCCCn1cc(C(=O)NC2CCCCC2)c(=O)c2c(C(C)(C)C)nn(C)c21		> 2.8	> 10000		3530	> 10000	4030	23	19
